Assay results from different studies.
Each line is one published result; the experiments were not run side by side.
Target: Protein-tyrosine kinase 6 (PTK6, Homo sapiens, UniProt Q13882)

O=c1[nH]c2ccccc2n1C1CCN(Cc2ccc(-c3[nH]c4cc5ncnc5cc4nc3-c3ccccc3)cc2)CC1
remaining signal (cell-free assay; 0.5 µM): 91.1%

COc1cc(Nc2ncc(F)c(Nc3ccc4c(n3)NC(=O)C(C)(C)O4)n2)cc(OC)c1OC
inhibition (binding; 10 µM): 82%

CC(C)(C)c1cc(C=C(C#N)C#N)cc(Br)c1O
remaining activity (enzyme activity, inhibitor; 0.5 µM): 91.4%

Cc1nn(C)cc1-c1nc2c(N3CCN(Cc4ccc(Cl)cc4)CC3)c(Cl)cnc2[nH]1
remaining binding (binding, competition with immobilised ligand; 1 µM): 96%

C#Cc1n[nH]c2c(-c3cn([C@@H](C)c4ccccn4)c(=O)[nH]c3=O)cc(F)cc12
inhibition (enzyme activity, inhibitor; 0.1 µM): 5.5%

Cn1cncc1[C@@](O)(COc1ccc(C#N)cc1-c1ccc(OC(F)(F)F)cc1)c1ccc(C#N)cc1
remaining binding (cell-free assay, competition with immobilised ligand; 1 µM): 100%

Cn1cc(-c2cc(F)cc(N3CCn4c(cc5c4CCCC5)C3=O)c2CO)cc(Nc2ccc(N3CCN(C4COC4)CC3)cn2)c1=O
inhibition (enzyme activity, inhibitor; 0.1 µM): 10%

COc1ncccc1-c1cnn2ccc(N3CCN(C(=O)OC(C)C)CC3)nc12
remaining binding (binding, competition with immobilised ligand; 1 µM): 61%

Cn1cc(-c2cccc(N3CCc4c(sc5c4CC(C)(C)C5)C3=O)c2CO)cc(Nc2ccncn2)c1=O
inhibition (enzyme activity, inhibitor; 1 µM): 1%

C#Cc1n[nH]c2c(-c3cn([C@@H](C)c4ccccc4)c(=O)[nH]c3=O)cc(F)cc12
inhibition (enzyme activity, inhibitor; 0.1 µM): 9.4%
